Key:
Brain [1] = experiment: Drug uptake in Sprague-Dawley rat brain at 6.2 to 10.4 uCi, iv after 2 hrs by liquid scintillation counting; assay type: ADME, organism-based; conditions: in vivo
Summary of the method: (§1)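 Adult male rats (200–420 g) given radioiodinated agent, 6.5–7.0 μCi/mg, in 0.10–0.15 mL of 0.1 N HCl. Dosing was by tail vein under ether. Rats were killed by exsanguination, three at 0.5 h and five at 2 h. Organs were rinsed, blotted and weighed, with duplicate samples counted for radioactivity. Results are % administered dose/g, mean ± SEM.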

[2] = Drug uptake in Sprague-Dawley rat dorsolateral prostate at 6.2 to 10.4 uCi, iv after 2 hrs by liquid scintillation counting; assay type: ADME, organism-based, Prostate gland; conditions: in vivo; summary of the method: as §1
Blood [3] = experiment: Drug uptake in Sprague-Dawley rat blood at 6.2 to 10.4 uCi, iv after 2 hrs by liquid scintillation counting; assay type: ADME, organism-based; conditions: in vivo; summary of the method: as §1
Lung [4] = experiment: Drug uptake in Sprague-Dawley rat lung at 6.2 to 10.4 uCi, iv after 0.5 hrs by liquid scintillation counting; assay type: ADME, organism-based; conditions: in vivo, in the assay text read “well-scintillation gamma counting” for “liquid scintillation counting”
Summary of the method: (§2)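 Three rats were killed at 0.5 h and five at 2 h by exsanguination under ether. Organs were rinsed, blotted and weighed, duplicate samples gamma-counted (87% efficiency), expressed as % administered dose/g, mean ± SEM.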

Heart [5] = experiment: Drug uptake in Sprague-Dawley rat heart at 6.2 to 10.4 uCi, iv after 2 hrs by liquid scintillation counting; assay type: ADME, organism-based; conditions: in vivo, in the assay text read “well-scintillation gamma counting” for “liquid scintillation counting”; summary of the method: as §1
Pituitary gland [6] = experiment: Drug uptake in Sprague-Dawley rat pituitary at 6.2 to 10.4 uCi, iv after 2 hrs by liquid scintillation counting; assay type: ADME, organism-based; conditions: in vivo
[7] = Drug uptake in Sprague-Dawley rat bone marrow at 6.2 to 10.4 uCi, iv after 0.5 hrs by liquid scintillation counting; assay type: ADME, organism-based; conditions: in vivo; summary of the method: as §1
Duodenum [8] = experiment: Drug uptake in Sprague-Dawley rat duodenum at 6.2 to 10.4 uCi, iv after 2 hrs by liquid scintillation counting; assay type: ADME, organism-based; conditions: in vivo; summary of the method: as §1
Brain [9] = experiment: Drug uptake in Sprague-Dawley rat brain at 6.2 to 10.4 uCi, iv after 0.5 hrs by liquid scintillation counting; assay type: ADME, organism-based; conditions: in vivo; summary of the method: as §1
[10] = Drug uptake in Sprague-Dawley rat ventral prostate at 6.2 to 10.4 uCi, iv after 2 hrs by liquid scintillation counting; assay type: ADME, organism-based, Prostate gland; conditions: in vivo
Summary of the method: (§3)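 Adult male Sprague-Dawley rats (200–420 g) with free access to food and water. Under ether anesthesia, each received 6.2–10.4 μCi (6.5–7.0 μCi/mg) of tracer in 0.10–0.15 mL of 0.1 N HCl vehicle, iv via the tail vein. Rats were killed by exsanguination at 0.5 h (3 rats) or 2 h (5 rats). Organs were rinsed, blotted and weighed; duplicate samples were counted. Results are % administered dose/g, mean ± SEM.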

Testes [11] = experiment: Drug uptake in Sprague-Dawley rat testes at 6.2 to 10.4 uCi, iv after 2 hrs by liquid scintillation counting; assay type: ADME, organism-based, Testis; conditions: in vivo
[12] = Drug uptake in Sprague-Dawley rat bone marrow at 6.2 to 10.4 uCi, iv after 2 hrs by liquid scintillation counting; assay type: ADME, organism-based; conditions: in vivo; summary of the method: as §1
Adrenal [13] = experiment: Drug uptake in Sprague-Dawley rat adrenal at 6.2 to 10.4 uCi, iv after 2 hrs by liquid scintillation counting; assay type: ADME, organism-based, Adrenal gland; conditions: in vivo; summary of the method: as §1
Testes [14] = experiment: Drug uptake in Sprague-Dawley rat testes at 6.2 to 10.4 uCi, iv after 0.5 hrs by liquid scintillation counting; assay type: ADME, organism-based, Testis; conditions: in vivo
Liver [15] = experiment: Drug uptake in Sprague-Dawley rat liver at 6.2 to 10.4 uCi, iv after 0.5 hrs by liquid scintillation counting; assay type: ADME, organism-based; conditions: in vivo, in the assay text read “well-scintillation gamma counting” for “liquid scintillation counting”; summary of the method: as §2
Spleen [16] = experiment: Drug uptake in Sprague-Dawley rat spleen at 6.2 to 10.4 uCi, iv after 0.5 hrs by liquid scintillation counting; assay type: ADME, organism-based; conditions: in vivo, in the assay text read “well-scintillation gamma counting” for “liquid scintillation counting”; summary of the method: as §2
Heart [17] = experiment: Drug uptake in Sprague-Dawley rat heart at 6.2 to 10.4 uCi, iv after 0.5 hrs by liquid scintillation counting; assay type: ADME, organism-based; conditions: in vivo; summary of the method: as §1
Pancreas [18] = experiment: Drug uptake in Sprague-Dawley rat pancreas at 6.2 to 10.4 uCi, iv after 0.5 hrs by liquid scintillation counting; assay type: ADME, organism-based; conditions: in vivo, in the assay text read “well-scintillation gamma counting” for “liquid scintillation counting”; summary of the method: as §2
Liver [19] = experiment: Drug uptake in Sprague-Dawley rat liver at 6.2 to 10.4 uCi, iv after 2 hrs by liquid scintillation counting; assay type: ADME, organism-based; conditions: in vivo, in the assay text read “well-scintillation gamma counting” for “liquid scintillation counting”; summary of the method: as §2
Kidney [20] = experiment: Drug uptake in Sprague-Dawley rat kidney at 6.2 to 10.4 uCi, iv after 2 hrs by liquid scintillation counting; assay type: ADME, organism-based; conditions: in vivo, in the assay text read “well-scintillation gamma counting” for “liquid scintillation counting”; summary of the method: as §2
Blood [21] = experiment: Drug uptake in Sprague-Dawley rat blood at 6.2 to 10.4 uCi, iv after 0.5 hrs by liquid scintillation counting; assay type: ADME, organism-based; conditions: in vivo; summary of the method: as §1
[22] = Drug uptake in Sprague-Dawley rat ventral prostate at 6.2 to 10.4 uCi, iv after 0.5 hrs by liquid scintillation counting; assay type: ADME, organism-based, Prostate gland; conditions: in vivo; summary of the method: as §3
Spleen [23] = experiment: Drug uptake in Sprague-Dawley rat spleen at 6.2 to 10.4 uCi, iv after 2 hrs by liquid scintillation counting; assay type: ADME, organism-based; conditions: in vivo
[24] = Drug uptake in Sprague-Dawley rat diaphragm at 6.2 to 10.4 uCi, iv after 0.5 hrs by liquid scintillation counting; assay type: ADME, organism-based; conditions: in vivo; summary of the method: as §1
[25] = Drug uptake in Sprague-Dawley rat dorsolateral prostate at 6.2 to 10.4 uCi, iv after 0.5 hrs by liquid scintillation counting; assay type: ADME, organism-based, Prostate gland; conditions: in vivo; summary of the method: as §1
Lung [26] = experiment: Drug uptake in Sprague-Dawley rat lung at 6.2 to 10.4 uCi, iv after 2 hrs by liquid scintillation counting; assay type: ADME, organism-based; conditions: in vivo
Duodenum [27] = experiment: Drug uptake in Sprague-Dawley rat duodenum at 6.2 to 10.4 uCi, iv after 0.5 hrs by liquid scintillation counting; assay type: ADME, organism-based; conditions: in vivo; summary of the method: as §1
Thyroid gland [28] = experiment: Drug uptake in Sprague-Dawley rat thyroid at 6.2 to 10.4 uCi, iv after 2 hrs by liquid scintillation counting; assay type: ADME, organism-based; conditions: in vivo
Thyroid gland [29] = experiment: Drug uptake in Sprague-Dawley rat thyroid at 6.2 to 10.4 uCi, iv after 0.5 hrs by liquid scintillation counting; assay type: ADME, organism-based; conditions: in vivo
Kidney [30] = experiment: Drug uptake in Sprague-Dawley rat kidney at 6.2 to 10.4 uCi, iv after 0.5 hrs by liquid scintillation counting; assay type: ADME, organism-based; conditions: in vivo
[31] = Drug uptake in Sprague-Dawley rat diaphragm at 6.2 to 10.4 uCi, iv after 2 hrs by liquid scintillation counting; assay type: ADME, organism-based; conditions: in vivo; summary of the method: as §1
Pancreas [32] = experiment: Drug uptake in Sprague-Dawley rat pancreas at 6.2 to 10.4 uCi, iv after 2 hrs by liquid scintillation counting; assay type: ADME, organism-based; conditions: in vivo
Adrenal [33] = experiment: Drug uptake in Sprague-Dawley rat adrenal at 6.2 to 10.4 uCi, iv after 0.5 hrs by liquid scintillation counting; assay type: ADME, organism-based, Adrenal gland; conditions: in vivo; summary of the method: as §1
Pituitary gland [34] = experiment: Drug uptake in Sprague-Dawley rat pituitary at 6.2 to 10.4 uCi, iv after 0.5 hrs by liquid scintillation counting; assay type: ADME, organism-based; conditions: in vivo, in the assay text read “well-scintillation gamma counting” for “liquid scintillation counting”; summary of the method: as §2

- Drug uptake (Brain [1]): 0.088 % ID/g
- Drug uptake [2]: 0.436 % ID/g
- Drug uptake (Blood [3]): 0.041 % ID/g
- Drug uptake (Lung [4]): 2.384 % ID/g
- Drug uptake (Heart [5]): 0.44 % ID/g
- Drug uptake (Pituitary gland [6]): 0.681 % ID/g
- Drug uptake [7]: 0.44 % ID/g
- Drug uptake (Duodenum [8]): 0.343 % ID/g
- Drug uptake (Brain [9]): 0.063 % ID/g
- Drug uptake [10]: 0.293 % ID/g
- Drug uptake (Testes [11]): 0.048 % ID/g
- Drug uptake [12]: 0.682 % ID/g
- Drug uptake (Adrenal [13]): 1.577 % ID/g
- Drug uptake (Testes [14]): 0.036 % ID/g
- Drug uptake (Liver [15]): 1.008 % ID/g
- Drug uptake (Spleen [16]): 0.844 % ID/g
- Drug uptake (Heart [17]): 0.553 % ID/g
- Drug uptake (Pancreas [18]): 0.657 % ID/g
- Drug uptake (Liver [19]): 0.949 % ID/g
- Drug uptake (Kidney [20]): 1.67 % ID/g
- Drug uptake (Blood [21]): 0.073 % ID/g
- Drug uptake [22]: 0.296 % ID/g
- Drug uptake (Spleen [23]): 0.988 % ID/g
- Drug uptake [24]: 0.38 % ID/g
- Drug uptake [25]: 0.32 % ID/g
- Drug uptake (Lung [26]): 2.261 % ID/g
- Drug uptake (Duodenum [27]): 0.485 % ID/g
- Drug uptake (Thyroid gland [28]): 3.476 % ID/g
- Drug uptake (Thyroid gland [29]): 2.457 % ID/g
- Drug uptake (Kidney [30]): 1.926 % ID/g
- Drug uptake [31]: 0.293 % ID/g
- Drug uptake (Pancreas [32]): 0.617 % ID/g
- Drug uptake (Adrenal [33]): 1.732 % ID/g
- Drug uptake (Pituitary gland [34]): 0.533 % ID/g
SMILES: NCc1ccc(CN)c([125I])c1
